From PubChem BioAssay AID504597 (Broad Institute, 2011)

The compounds below were run on U2OS HRE-luciferase reporter, luminescence, HIF activation (assay: HIF-driven HRE reporter activators, dose response, U2OS cells, luminescence, dry powder, set 9 (AID 504597)).
How it was run: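 Measured by: luciferase luminescence, Steady-Glo reagent. System: U2OS cells carrying 3×HRE-luciferase reporter. Amount: 6,000 cells per well. Compound: 8-point series in 3-fold steps, pinned from 7.5 mM stock.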

| Structure (SMILES) | AC40 [nM] |
| --- | --- |
| Clc1cccc(CNc2nc(-c3ccccn3)nnc2-c2ccccc2)c1 | 1480 |
| c1ccc(CCNc2nc(-c3ccccn3)nnc2-c2ccccc2)cc1 | 3210 |
| CC(C)(C)CCNc1nc(-c2ccccn2)nnc1-c1ccccc1 | 1020 |
| c1ccc(-c2ccc(CNc3nc(-c4ccccn4)nnc3-c3ccccc3)cc2)cc1 | 461 |
| c1ccc(-c2cccc(CNc3nc(-c4ccccn4)nnc3-c3ccccc3)c2)cc1 | 816 |
| CC(C)(C)c1ccc(CNc2nc(-c3ccccn3)nnc2-c2ccccc2)cc1 | 546 |
